Experimental data reported in ChEMBL document CHEMBL3797182, “In vitro evaluation of imidazo[4,5-c]quinolin-2-ones as gametocytocidal antimalarial agents” (Bioorg Med Chem Lett, 2016).
pIC50: −log10 of the molar value.

What was measured:
[1] = system: Plasmodium falciparum; assay: Antimalarial activity against chloroquine-sensitive asexual blood stage of Plasmodium falciparum 3D7 infected in RBC after 72 hrs by SYBR Green assay; assay type: functional, organism-based; conditions: 3D7, 72 h
How it was run: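 Asexual blood-stage P. falciparum 3D7 (chloroquine-sensitive) parasites. 1536-well format, 11-point dose-response, duplicate tests. Torin 2 served as positive control and DMSO as negative control.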

[2] = system: Plasmodium falciparum; assay: Gametocytocidal activity against chloroquine-sensitive late gametocytic stage (III to V) of Plasmodium falciparum 3D7 after 72 hrs by Alamar Blue assay; assay type: functional, organism-based; conditions: 3D7, 72 h
How it was run: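 Late-stage (III–V) P. falciparum 3D7 gametocytes. AlamarBlue redox indicator reads cytosolic metabolic activity as a measure of gametocyte viability. 1536-well format, 11-point dose-response, duplicates. Torin 2 positive control, DMSO negative control.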

[3] = system: HepG2; assay: Cytotoxicity against human HepG2 cells assessed as cell viability after 24 hrs; assay type: cell-based; conditions: HepG2, 24 h
How it was run: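 HepG2 cell viability as general cytotoxicity. 1536-well, 11-point dose-response in duplicate, top concentration 46 μM. Torin 2 positive control, DMSO negative control.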

[4] = system: Plasmodium falciparum; assay: Selectivity ratio of IC50 for chloroquine-sensitive late gametocytic stage (III to V) of Plasmodium falciparum 3D7 to IC50 for chloroquine-sensitive asexual blood stage of Plasmodium falciparum 3D7; assay type: functional

SMILES	pIC50 [1]	pIC50 [2]	pIC50 [3]	Ratio IC50 [4]
Cn1c(=O)n(-c2cccc(C(F)(F)F)c2)c2c3cc(-c4cnc(N)nc4)ccc3ncc21	7.77	7.28	5.88	–
Nc1ncc(-c2ccc3ncc4[nH]c(=O)n(-c5cccc(C(F)(F)F)c5)c4c3c2)cn1	6.67	6.35	5.60	–
Cn1c(=O)n(-c2cccc(C(F)(F)F)c2)c2c3cc(-c4ccc5[nH]cnc5c4)ccc3ncc21	7.19	6.80	5.58	–
Cn1c(=O)n(-c2cccc(C(F)(F)F)c2)c2c3cc(-c4ccc(O)cc4)ccc3ncc21	6.94	6.64	5.63	1
COc1cccc(-n2c(=O)n(C)c3cnc4ccc(-c5ccc(N)nc5)cc4c32)c1	7.06	6.90	5.60	–
CC(=O)Nc1ccc(-c2ccc3ncc4c(c3c2)n(-c2cccc(C(F)(F)F)c2)c(=O)n4C)cn1	7.60	7.38	5.40	–
Cn1c(=O)n(-c2cccc(C(F)(F)F)c2)c2c3cc(-c4cccnc4)ccc3ncc21	7.02	6.63	4.99	–
Cc1ccc(-c2ccc3ncc4c(c3c2)n(-c2cccc(C(F)(F)F)c2)c(=O)n4C)cn1	7.68	7.09	4.84	–
N#Cc1ccc(-n2c(=O)[nH]c3cnc4ccc(-c5ccc(N)nc5)cc4c32)cc1	6.41	6.32	< 4.35	–
O=c1[nH]c2cnc3ccc(-c4ccc(O)cc4)cc3c2n1-c1cccc(C(F)(F)F)c1	6.11	5.83	5.39	1
O=c1[nH]c2cnc3ccc(-c4ccc5[nH]cnc5c4)cc3c2n1-c1cccc(C(F)(F)F)c1	6.67	6.46	5.49	–
Cn1c(=O)n(C2CCCCC2)c2c3cc(-c4ccc(N)nc4)ccc3ncc21	6.08	5.73	5.42	–
Cn1c(=O)n(-c2cccc(C(F)(F)F)c2)c2c3cc(-c4cnc5ccccc5c4)ccc3ncc21	5.24	5.28	4.50	–
Nc1ccc(-c2ccc3ncc4[nH]c(=O)n(C5CCCCC5)c4c3c2)cn1	5.87	5.54	5.19	–
Cn1c(=O)n(-c2cccc(C(F)(F)F)c2)c2c3cc(-c4ccncc4)ccc3ncc21	7.03	6.44	5.76	–
Cn1c(=O)n(-c2cccc(C(F)(F)F)c2)c2c3cc(-c4cccc(N)c4)ccc3ncc21	7.11	6.84	4.86	1
Cn1c(=O)n(-c2cccc(C(F)(F)F)c2)c2c3cc(-c4ccc(S(C)(=O)=O)cc4)ccc3ncc21	6.24	6.07	< 4.35	1
O=c1[nH]c2cnc3ccc(-c4ccncc4)cc3c2n1-c1cccc(C(F)(F)F)c1	6.50	5.94	5.82	–
Nc1ccc(-c2ccc3ncc4[nH]c(=O)n(-c5cccc(C(F)(F)F)c5)c4c3c2)cn1	7.04	7.01	5.51	–
Cc1ccc(-c2ccc3ncc4[nH]c(=O)n(-c5cccc(C(F)(F)F)c5)c4c3c2)cn1	6.74	6.49	< 4.35	–
Cn1c(=O)n(-c2cccc(C(F)(F)F)c2)c2c3cc(-c4ccc(N)cc4)ccc3ncc21	7.07	7.06	5.26	1
NC(=O)c1ccc(-c2ccc3ncc4[nH]c(=O)n(-c5cccc(C(F)(F)F)c5)c4c3c2)cc1	6.96	6.53	< 4.35	1
Cn1c(=O)n(-c2cccc(C(F)(F)F)c2)c2c3ccccc3ncc21	4.77	5.44	< 4.35	–

SMILES	pIC50 [1]	pIC50 [2]	pIC50 [3]	Ratio IC50 [4]
O=c1[nH]c2cnc3ccccc3c2n1-c1cccc(C(F)(F)F)c1	5.30	5.13	< 4.35	–
Cn1c(=O)n(C2CC2)c2c3cc(-c4ccc(N)nc4)ccc3ncc21	5.94	6.06	4.94	–
Cn1c(=O)n(-c2cccc(C(F)(F)F)c2)c2c3cc(-c4cccc(C#N)c4)ccc3ncc21	6.74	5.67	< 4.35	11.7
O=c1[nH]c2cnc3ccc(-c4ccc(O)nc4)cc3c2n1-c1cccc(C(F)(F)F)c1	6.39	5.33	< 4.35	–
Cn1c(=O)n(-c2ccc(C(F)(F)F)cc2)c2c3cc(-c4ccc(N)nc4)ccc3ncc21	6.98	6.63	< 4.35	–
Cn1c(=O)n(-c2ccc(C#N)cc2)c2c3cc(-c4ccc(N)nc4)ccc3ncc21	7.01	6.93	< 4.35	–
CS(=O)(=O)c1ccc(-c2ccc3ncc4[nH]c(=O)n(-c5cccc(C(F)(F)F)c5)c4c3c2)cc1	5.94	5.95	< 4.35	1
Cn1c(=O)n(-c2ccccc2)c2c3cc(-c4ccc(N)nc4)ccc3ncc21	7.16	6.66	5.18	–
Nc1cccc(-c2ccc3ncc4[nH]c(=O)n(-c5cccc(C(F)(F)F)c5)c4c3c2)c1	6.56	6.20	5.21	1
Cn1c(=O)n(-c2cccc(C(F)(F)F)c2)c2c3cc(-c4ccc(N)nc4)ccc3ncc21	8.15	7.55	5.59	4
Cn1c(=O)n(-c2cccc(C(F)(F)F)c2)c2c3cc(-c4ccc(C(N)=O)cc4)ccc3ncc21	7.42	6.30	5.33	10
Nc1ccc(-c2ccc3ncc4[nH]c(=O)n(-c5cccc(C(F)(F)F)c5)c4c3c2)cc1	6.55	5.49	5.14	11.6
O=c1[nH]c2cnc3ccc(-c4ccccc4)cc3c2n1-c1cccc(C(F)(F)F)c1	5.39	4.74	< 4.35	4.6
N#Cc1cccc(-c2ccc3ncc4[nH]c(=O)n(-c5cccc(C(F)(F)F)c5)c4c3c2)c1	6.06	5.55	< 4.35	1
CC(=O)Nc1ccc(-c2ccc3ncc4[nH]c(=O)n(-c5cccc(C(F)(F)F)c5)c4c3c2)cn1	7.09	6.73	< 4.35	–
Nc1ccc(-c2ccc3ncc4[nH]c(=O)n(-c5ccc(C(F)(F)F)cc5)c4c3c2)cn1	6.28	6.24	< 4.35	–
CCn1c(=O)n(-c2cccc(C(F)(F)F)c2)c2c3cc(-c4ccc(N)nc4)ccc3ncc21	6.74	6.69	5.43	–
Cn1c(=O)n(-c2cccc(C(F)(F)F)c2)c2c3cc(-c4ccc(O)nc4)ccc3ncc21	6.80	6.53	4.63	–
O=c1[nH]c2cnc3ccc(-c4cnc5ccccc5c4)cc3c2n1-c1cccc(C(F)(F)F)c1	4.81	5.63	< 4.35	–
Cn1c(=O)n(-c2cccc(C(F)(F)F)c2)c2c3cc(-c4ccccc4)ccc3ncc21	6.35	5.33	< 4.35	10.7
COc1ccc(-n2c(=O)n(C)c3cnc4ccc(-c5ccc(N)nc5)cc4c32)cc1	7.33	6.83	5.63	–
O=c1[nH]c2cnc3ccc(-c4cccnc4)cc3c2n1-c1cccc(C(F)(F)F)c1	5.55	4.94	5.65	–
